In ChEMBL document CHEMBL4177743, “α-Methylation enhances the potency of isoprenoid triazole bisphosphonates as geranylgeranyl diphosphate synthase inhibitors” (Bioorg Med Chem, 2018):
Active and inactive are the calls of the source. No cut-off for these calls is given here.

How the values were obtained:
[1] = molecular target: T1, Farnesyl pyrophosphate synthase (Homo sapiens, UniProt P14324); experiment: Inhibition of recombinant FDPS (unknown origin) using GPP as substrate pretreated for 10 mins followed by substrate addition measured after 30 mins in presence of [14C]-IPP by liquid scintillation counting method
T1 sequence (P14324 whole entry): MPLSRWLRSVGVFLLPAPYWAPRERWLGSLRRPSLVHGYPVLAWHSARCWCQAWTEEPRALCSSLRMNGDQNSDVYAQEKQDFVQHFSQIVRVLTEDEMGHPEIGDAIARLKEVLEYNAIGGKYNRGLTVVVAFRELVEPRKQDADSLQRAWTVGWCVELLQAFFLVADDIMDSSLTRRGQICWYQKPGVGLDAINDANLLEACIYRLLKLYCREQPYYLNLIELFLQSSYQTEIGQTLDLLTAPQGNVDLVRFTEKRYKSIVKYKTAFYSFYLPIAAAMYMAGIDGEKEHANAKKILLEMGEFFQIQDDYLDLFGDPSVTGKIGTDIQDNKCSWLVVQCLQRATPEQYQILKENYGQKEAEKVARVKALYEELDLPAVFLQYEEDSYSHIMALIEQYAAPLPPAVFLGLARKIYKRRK
Method in brief: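 Recombinant FDPS was a gift from an academic laboratory. Each compound was tested in duplicate at multiple concentrations across three independent experiments to obtain IC50, with zoledronic acid as positive control in every run.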

[2] = molecular target: T2, Geranylgeranyl pyrophosphate synthase (Homo sapiens) (UniProt O95749); experiment: Inhibition of GGDPS in human […] cells assessed as decrease in Rab GTPase geranylgeranylation by measuring accumulation of intracellular lambda light chain after 48 hrs by ELISA; type: cell-based
T2 sequence (whole entry): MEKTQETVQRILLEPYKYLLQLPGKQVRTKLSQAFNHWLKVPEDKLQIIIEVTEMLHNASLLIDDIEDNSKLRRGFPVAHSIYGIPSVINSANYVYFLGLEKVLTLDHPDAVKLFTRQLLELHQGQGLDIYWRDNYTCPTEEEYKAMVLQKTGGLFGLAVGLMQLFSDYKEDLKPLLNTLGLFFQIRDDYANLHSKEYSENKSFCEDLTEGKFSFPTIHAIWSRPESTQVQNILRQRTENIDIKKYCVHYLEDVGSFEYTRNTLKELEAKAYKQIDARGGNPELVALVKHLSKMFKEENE
Method in brief: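 RPMI-8226 myeloma cells were exposed for 48 h to a range of test concentrations, with lovastatin (10 μM) as positive control. Whole-cell lysates were made in RIPA buffer with protease and phosphatase inhibitors. Intracellular lambda light chain was quantified by human lambda ELISA and normalized to BCA total protein. Data are % of control, mean + SD, n=3; unpaired two-tailed t-test, p < 0.05.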

[3] = molecular target: T2, Geranylgeranyl pyrophosphate synthase (Homo sapiens); experiment: Inhibition of GGDPS in human […] cells assessed as increase in Rap1a level at 1 to 10 uM by Western blot analysis; type: cell-based
Method in brief: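 RPMI-8226 cells were treated for 48 h with varying compound concentrations or lovastatin (10 μM). RIPA lysates containing protease and phosphatase inhibitors were protein-equalized by BCA, then run on SDS-PAGE and transferred to PVDF. Blots were probed with an antibody detecting only unmodified (non-geranylgeranylated) Rap1a, with β-tubulin as loading control, and developed by HRP secondary and ECL.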

Homo sapiens = organism: Homo sapiens; experiment: Selectivity ratio of IC50 for recombinant FDPS (unknown origin) to IC50 for recombinant GGDPS (unknown origin)
Method in brief: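 Ratio of FDPS IC50 to GGDPS IC50. Both enzymes were recombinant: FDPS from an academic source, GGDPS commercial. Each IC50 came from duplicate wells at multiple concentrations in three independent experiments. Positive controls were zoledronic acid for FDPS and digeranyl bisphosphate for GGDPS.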

[4] = molecular target: T3, Geranylgeranyl pyrophosphate synthase (Homo sapiens, UniProt O95749); experiment: Inhibition of recombinant GGDPS (unknown origin) using FPP as substrate pretreated for 10 mins followed by substrate addition measured after 30 mins in presence of [14C]-IPP by liquid scintillation counting method
T3 sequence (O95749 whole entry): T2 sequence (whole entry)
Method in brief: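 Commercial recombinant GGDPS was used, following a previously described protocol. Each compound was run in duplicate at several concentrations across three independent experiments, and IC50 was reported with digeranyl bisphosphate as the positive control in every run.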

[5] = molecular target: T2, Geranylgeranyl pyrophosphate synthase (Homo sapiens); conditions: 50 to 1000 nM
[6] = molecular target: T2, Geranylgeranyl pyrophosphate synthase (Homo sapiens); conditions: 50 to 1000 nM; remark: listed apart in the source

| Compound | IC50 [1] | MEC [2] | MEC [3] | Ratio IC50 (Homo sapiens) | IC50 [4] | inhibition [5] | inhibition [6] |
| --- | --- | --- | --- | --- | --- | --- | --- |
| CC(C)=CCC/C(C)=C/CCn1cc(CC(C)(P(=O)(O)O)P(=O)(O)O)nn1 [listing 1 of 2 here] | 43.1 µM | – | – | – | – | – | – |
| CC(C)=CCC/C(C)=C/CCn1cc(CC(C)(P(=O)(O)O)P(=O)(O)O)nn1 [listing 2 of 2 here] | – | 0.02 µM | 0.02 µM | 345 | – | – | – |
| CCC(Cc1cn(CC=C(C)CCC=C(C)C)nn1)(P(=O)(O)O)P(=O)(O)O | 94.3 µM | 2.5 µM | 2.5 µM | 16 | 5.85 µM | – | – |
| CC(C)=CCC/C(C)=C/CCn1cc(CC(C)(P(=O)(O)O)P(=O)(O)O)nn1 (mixture of isomers) [listing 1 of 2 here] | 24.1 µM | – | – | – | 0.1 µM | – | – |
| CC(C)=CCC/C(C)=C\Cn1cc(CC(C)(P(=O)(O)O)P(=O)(O)O)nn1 | > 100 µM | 0.1 µM | 0.1 µM | > 108 | 0.92 µM | – | – |
| CC(C)=CCC/C(C)=C/Cn1cc(CC(C)(P(=O)(O)O)P(=O)(O)O)nn1 | 71.4 µM | 5 µM | 5 µM | 3.5 | 20.5 µM | – | – |
| CC(C)=CCCC(C)=CCn1cc(CC(C)(P(=O)(O)O)P(=O)(O)O)nn1 (mixture of isomers) | 62.2 µM | 0.1 µM | 0.1 µM | 49 | 1.27 µM | – | – |
| CC(C)=CCCC(C)=CCn1cc(CC(P(=O)(O)O)P(=O)(O)O)nn1 (mixture of isomers) | – | – | – | – | – | Active | Active |
| CC(C)=CCC/C(C)=C/CCn1cc(CC(C)(P(=O)(O)O)P(=O)(O)O)nn1 (mixture of isomers) [listing 2 of 2 here] | – | 0.03 µM | 0.03 µM | 241 | – | – | – |
| CC(C)=CCC/C(C)=C\CCn1cc(CC(C)(P(=O)(O)O)P(=O)(O)O)nn1 | 59.6 µM | 0.025 µM | 0.025 µM | 693 | – | – | – |
